Experimental findings from PubChem BioAssay AID651560 (Sanford-Burnham Center for Chemical Genomics, 2012) are described below.

Out of some 360,000 compounds screened, about 820 (0.23%) were called active. This is one part of a sample in which actives are shown more often than they occur. Unmarked numbers belong to inactive results.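 The calls were made as follows: active = compounds that cut the enzyme signal by at least half of the control window in the single-dose screen; inactive = the rest.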

The term inhibition denotes the relative decrease from the control value, in per cent.

For this experiment, the target named is Low molecular weight phosphotyrosine protein phosphatase (Homo sapiens) (UniProt P24666). Description: LMPTP phosphatase inhibitors, primary screen, biochemical, fluorescence intensity, uHTS (AID 651560).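 Also: plate controls were DMSO wells with enzyme plus substrate for no effect and substrate without enzyme for full effect.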 The conditions noted are these: recombinant LMPTP-A, OMFP fluorogenic substrate, at 20 µM, hits give high values. A digest of the protocol: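 Test system: LMPTP-A phosphatase enzyme. Amount: LMPTP-A at 0.625 nM final in the reaction. Reagent: OMFP substrate, 400 µM final. Times: 50 min at room temperature. Signal: endpoint fluorescence intensity from OMFP dephosphorylation. Read-out basis: % inhibition. Benchmarks: no-enzyme and uninhibited controls.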
Low molecular weight phosphotyrosine protein phosphatase (Homo sapiens), sequence (P24666 whole entry, looked up): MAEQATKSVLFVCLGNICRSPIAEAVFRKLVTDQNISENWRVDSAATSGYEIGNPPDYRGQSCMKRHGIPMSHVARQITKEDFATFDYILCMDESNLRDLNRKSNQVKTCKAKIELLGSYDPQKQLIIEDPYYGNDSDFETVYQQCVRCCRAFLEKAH
As to `CCN(c1ccc2c(c1)OCO2)S(=O)(=O)c1cc(Br)cc2c1N(C(=O)C1CC1)CC2`, the inhibition is 3.91%.

For the compound `CC(=O)Nc1ccc(CNc2nc(NCCN(C)C)nc3cc(-c4ccccc4)sc23)cc1`, the inhibition is 1.9%.

Turning to `O=C(CO/N=C/c1ccccc1OC(F)F)NC1CCCC1`, the inhibition is -0.427%.

For `CN(CC(=O)Nc1ccc(Cl)cc1)C(=O)CNC(=O)c1ccc2ccccc2c1`, the inhibition was 0.862%.

Regarding `CS(=O)(=O)c1ccc(C(=O)NNC(=O)c2cccs2)cc1`, the inhibition was -1.18%.

For `O=C(CC(=O)N/N=C\c1cccc(Cl)c1Cl)NCc1ccccc1`, the inhibition is -1.17%.

For `Cn1c(CN2CCOCC2)nc2cc(NC(=O)c3ccc(Cl)cc3)ccc21`, the inhibition was -0.278%.

For `C[C@H](CO)N1C[C@H](C)[C@H](CN(C)C(=O)Nc2ccc3c(c2)OCO3)Oc2ncc(Br)cc2C1=O`, the inhibition is -2.87%.

Take `O=C(NNC(=O)c1ccc2ccccc2c1)c1ccc(Cl)cc1`: the inhibition is 49.6% (active).

On to `FC(F)(F)c1ccc2c3n(nc2c1)CCN=C3c1ccc(Cl)cc1`, for which the inhibition is -0.582%.

With `COc1ccc(OC)c(Nc2nc(-c3ccc(O)c(O)c3)cs2)c1`, the inhibition was 62.5% (active).

`COc1ccccc1OCCNC(=O)C(CCSC)NC(=O)COc1ccccc1` (centres undefined): the inhibition was -1.42%.

With `O=C(c1ccccc1)c1ccc2nc(N3CCCCC3)c3nncn3c2c1`, the inhibition is 2.58%.

Take `O=c1ccc2c(-c3ccccc3S(=O)(=O)O)c3ccc(O)c(O)c3oc-2c1O`: the inhibition is 58.1% (active).

For the compound `NS(=O)(=O)c1ccc(CCNC(=O)COC(=O)COc2cccc(C(F)(F)F)c2)cc1`, the inhibition is -0.314%.

For `COc1cc(Cl)c(C)cc1NC(=O)[C@@H]1CCCN1C(=O)c1cccs1`, the inhibition was -1.01%.

With `CCCc1ccc(-c2c(C)sc(NC(=O)c3ccnn3C)c2C#N)cc1`, the inhibition is 1.55%.

Regarding `CN1CCN(Cc2c(C(=O)N3CCc4ccccc4C3)nc3ccc(Cl)cn23)CC1`, the inhibition is -1.43%.

Take `O=C(NCc1cccnc1)c1cc(C2CCCN(C(=O)CCCc3ccccc3)C2)on1` (centres undefined): the inhibition is -0.488%.

`C=C1c2c(Cl)ccc(O)c2C(O)=C2C(=O)[C@]3(O)C(O)=C(C(N)=O)C(=O)[C@@H](N(C)C)[C@@H]3[C@@H](O)C12` (some centres undefined): the inhibition is 72.5% (active).

Consider `COC(=O)C(C)C1Sc2ccccc2NC1=O` (centres undefined), for which the inhibition is 0.652%.

`CCOc1cccc(OCCCOc2cccc3cccnc23)c1`: the inhibition is 3.69%.

Regarding `Cn1c(C(=O)OC(C(=O)NC2CCCCC2)c2ccccn2)cc2sccc21` (centres undefined), the inhibition was 0.323%.

Take `Cc1ccccc1NC(=O)Cc1nc(COC(=O)CNC(=O)c2ccc(Cl)cc2Cl)cs1`: the inhibition was 0.684%.

As to `N#Cc1cc([N+](=O)[O-])ccc1Oc1cccc(/C=N/NC(=O)c2ccc(Cl)cc2)c1`, the inhibition was 0.464%.

Take `CCCCN(C(=O)C1CCC1)c1c(N)n(Cc2ccccc2)c(=O)[nH]c1=O`: the inhibition was -1.05%.

For `COc1ccc(NC(=O)CN2C(=O)CSC2=O)cc1`, the inhibition was -1.92%.

With `CCOc1ccc(N(CC(=O)NC2CCCCCC2)S(=O)(=O)c2c(C)[nH]c(=O)[nH]c2=O)cc1`, the inhibition is -1.41%.

`CCOc1ccc(OCC)c(NC(=O)CSc2nnc(Cn3cnc4ccccc43)n2C)c1`: the inhibition was -0.816%.

Consider `O=c1c2cc(-c3ccccc3)sc2nc2n1N=C(c1cccs1)CS2`, for which the inhibition is 61.5% (active).

Turning to `Cc1nc(CC(=O)NNS(=O)(=O)c2ccc(F)c(Cl)c2)cs1`, the inhibition is -1.65%.

For the compound `N#Cc1ccc(OCC(=O)NC(=O)NC2CCS(=O)(=O)C2)cc1` (centres undefined), the inhibition was -1.41%.

For `CCCNS(=O)(=O)c1ccc(CCC(=O)NCc2cccnc2)cc1`, the inhibition is -0.651%.

Regarding `COc1cnc(SCc2ccc(Cl)c(Cl)c2)nc1Cl`, the inhibition is 3.06%.

For the compound `COc1cccc(CNC(=O)C(=O)NCCC2CCCCN2S(=O)(=O)c2ccc(C)cc2)c1` (centres undefined), the inhibition is 0.141%.

In the case of `Cc1ccc(C(=O)N/C(=C\c2ccco2)C(=O)N2CCSCC2)cc1C`, the inhibition is -0.858%.

As for `CCSc1nc2c(c(=O)[nH]1)C(c1cccnc1)C(C(=O)OC(C)C)=C(C)N2` (centres undefined), the inhibition is -1.3%.

With `O=C(Nc1cccc(Cl)c1)C1CCCN(c2cnccn2)C1` (centres undefined), the inhibition was -0.511%.

On to `CCN(CCn1cccn1)Cc1cn[nH]c1-c1ccc(OC)cc1F`, for which the inhibition was -1.15%.

As to `COc1cc(OC)cc(C(=O)NNC(=O)Cc2cccs2)c1`, the inhibition is 1.69%.

In the case of `CCS(=O)(=O)N1Cc2ccccc2CC1C(=O)Nc1ccc(OC)cc1OC` (centres undefined), the inhibition is -0.419%.

With `O=C(COc1ccc(Cl)cc1Cl)NCCCNC(=O)c1cnccn1`, the inhibition was -0.724%.

`Fc1ccccc1OCCSc1nc2ccccc2o1`: the inhibition is 1.37%.

Consider `COCCNc1nc(NCc2ccc(NC(C)=O)cc2)c2sccc2n1`, for which the inhibition was 51.4% (active).

Consider `COCCCNC(=O)C1CC(=O)N(CCc2ccccc2)C1` (centres undefined), for which the inhibition is -0.151%.

Turning to `CCCN1C(=O)C(NS(=O)(=O)c2ccc(N)cc2)(C(F)(F)F)C(C(=O)OC)=C1C` (centres undefined), the inhibition is -1.38%.

For `CCn1ccnc1CNC(=O)CC1C(=O)NCCN1CCCc1ccccc1` (centres undefined), the inhibition was -2.22%.

As for `CC1CCN(C(=S)c2cccc(O)c2)CC1`, the inhibition was 0.643%.

Regarding `COc1cc([N+](=O)[O-])ccc1NC(=S)N1CCN(c2ccccn2)CC1`, the inhibition was 0.0311%.

For `COC(=O)c1c(NC(=O)CN(c2ccc(C)c(C)c2)S(C)(=O)=O)sc2c1CCCC2`, the inhibition was 1.37%.

On to `CN(C)c1cccc(C(=O)N2CCC(n3nccc3NC(=O)C3CCOC3)CC2)c1` (centres undefined), for which the inhibition is -1.94%.

`O=C(CSc1ccc(-c2ccccn2)nn1)Nc1ccccc1`: the inhibition was 0.337%.

`O=c1c2ccccc2nnn1CSc1nc2sc3c(c2c(=O)n1CC1CCCO1)CCC3` (centres undefined): the inhibition is 4.21%.

As to `CCn1ccnc1CNC(=O)CC1C(=O)NCCN1Cc1ccc(F)cc1Cl` (centres undefined), the inhibition is 1.38%.
